Test results from ChEMBL document CHEMBL3822380, “Simple avarone mimetics as selective agents against multidrug resistant cancer cells” (Eur J Med Chem, 2016).
≈ marks a conversion by molar mass, not a printed value. Calls of active or inactive are those of the source.

What was measured:
[1] = tested on: NCI-H460; assay: Selectivity ratio of IC30/IC50 for human NCI-H460 cells to IC30/IC50 for multidrug resistant human NCI-H460 cells; format: functional
Method in brief: (§1)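 Fold threshold of 1.5 used to call selectivity to cancer cells, resistance, or selectivity to MDR cells.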

[2] = tested on: HaCaT; assay: Induction of apoptosis in human HaCaT cells assessed as late apoptotic/necrotic cells at 25 uM after 72 hrs by annexin-V/propidium iodide staining-based flow cytometric analysis (reference value: 0.2%); format: cell-based
[3] = tested on: NCI-H460; assay: Cytotoxicity against human NCI-H460 cells after 72 hrs by MTT assay; format: functional, cell-based; conditions: NCI-H460, 72 h
Method in brief: (§2)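 Seeding in 96-well plates at 1000 (NCI-H460), 2000 (NCI-H460/R) or 4000 (HaCaT) cells/well, treated after 24 h for 72 h. MTT at 0.4 mg/mL final, 4 h at 37 °C. Formazan dissolved in DMSO, absorbance read at 540 nm. Inhibition % = (1 − A treated/A untreated)×100. IC30 and IC50 obtained by linear regression.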

[4] = tested on: HaCaT; assay: Induction of apoptosis in human HaCaT cells assessed as early apoptotic cells at 25 uM after 72 hrs by annexin-V/propidium iodide staining-based flow cytometric analysis (reference value: 0.2%); format: cell-based
[5] = tested on: NCI-H460; assay: Induction of apoptosis in human NCI-H460 cells assessed as early apoptotic cells at 25 uM after 72 hrs by annexin-V/propidium iodide staining-based flow cytometric analysis (reference value: 0.3%); format: functional
[6] = tested on: HaCaT; assay: Induction of apoptosis in human HaCaT cells assessed as dead cells at 25 uM after 72 hrs by annexin-V/propidium iodide staining-based flow cytometric analysis (reference value: 2.8%); format: cell-based
[7] = tested on: NCI-H460; assay: Induction of apoptosis in multidrug resistant human NCI-H460 cells assessed as late apoptotic/necrotic cells at 25 uM after 72 hrs by annexin-V/propidium iodide staining-based flow cytometric analysis (reference value: 1%); format: functional
[8] = tested on: HaCaT; assay: Induction of superoxide anion generation in human HaCaT cells at 25 uM after 72 hrs by DHE staining-based flow cytometric analysis relative to control; format: cell-based
Method in brief: (§3)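 Seeded as for cell death (50,000 or 100,000 cells/well), treated 72 h at 25 µM, with CDDP 5 µM as control. Adherent cells trypsinized and loaded with 1 µM DHE for 30 min at 37 °C in the dark, then washed twice in PBS. Flow cytometry at ex 488/em 585 nm (FL2-H). Mean fluorescence intensity corrected for autofluorescence and compared with untreated control.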

[9] = Selectivity ratio of IC30/IC50 for human HaCaT cells to IC30/IC50 for multidrug resistant human NCI-H460 cells; format: ADME, cell-based; conditions: HaCaT cells versus multidrug resistant NCI-H460 cells; method in brief: as §1
[10] = tested on: NCI-H460; assay: Induction of apoptosis in multidrug resistant human NCI-H460 cells assessed as live cells at 25 uM after 72 hrs by annexin-V/propidium iodide staining-based flow cytometric analysis (reference value: 96.4%); format: functional
[11] = tested on: NCI-H460; assay: Induction of apoptosis in multidrug resistant human NCI-H460 cells assessed as early apoptotic cells at 25 uM after 72 hrs by annexin-V/propidium iodide staining-based flow cytometric analysis (reference value: 1.1%); format: functional
[12] = tested on: NCI-H460; assay: Induction of apoptosis in human NCI-H460 cells assessed as dead cells at 25 uM after 72 hrs by annexin-V/propidium iodide staining-based flow cytometric analysis (reference value: 1.2%); format: functional
[13] = tested on: NCI-H460; assay: Induction of apoptosis in multidrug resistant human NCI-H460 cells assessed as dead cells at 25 uM after 72 hrs by annexin-V/propidium iodide staining-based flow cytometric analysis (reference value: 1.5%); format: functional
[14] = tested on: NCI-H460; assay: Cytotoxicity against multidrug resistant human NCI-H460 cells after 72 hrs by MTT assay; format: functional, cell-based; conditions: NCI-H460, 72 h; method in brief: as §2
[15] = tested on: NCI-H460; assay: Induction of apoptosis in human NCI-H460 cells assessed as late apoptotic/necrotic cells at 25 uM after 72 hrs by annexin-V/propidium iodide staining-based flow cytometric analysis (reference value: 0.2%); format: functional
[16] = tested on: HaCaT; assay: Cytotoxicity against human HaCaT cells after 72 hrs by MTT assay; format: cell-based; conditions: for IC50: Homo sapiens, HaCaT; for IC30: human, hacat; method in brief: as §2
[17] = Selectivity ratio of IC30/IC50 for human HaCaT cells to IC30/IC50 for human NCI-H460 cells; format: ADME, cell-based; conditions: HaCaT cells versus NCI-H460 cells; method in brief: as §1
[18] = tested on: NCI-H460; assay: Induction of superoxide anion generation in multidrug resistant human NCI-H460 cells at 25 uM after 72 hrs by DHE staining-based flow cytometric analysis relative to control; format: functional, cell-based; method in brief: as §3
[19] = tested on: NCI-H460; assay: Induction of apoptosis in human NCI-H460 cells assessed as live cells at 25 uM after 72 hrs by annexin-V/propidium iodide staining-based flow cytometric analysis (reference value: 98.3%); format: functional
[20] = Induction of apoptosis in human HaCaT cells assessed as live cells at 25 uM after 72 hrs by annexin-V/propidium iodide staining-based flow cytometric analysis (reference value: 96.8%); format: cell-based; conditions: read-out: Activity
[21] = tested on: NCI-H460; assay: Induction of mitochondrial membrane potential depolarization in multidrug resistant human NCI-H460 cells at 25 uM after 15 mins by JC1-staining-based flow cytometric analysis; format: functional, cell-based
Method in brief: (§4)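 Cells treated with 25 µM compound, with CDDP 5 µM as control. Stained with JC-1 for 15 min at 37 °C in a CO2 incubator, washed twice in assay buffer and resuspended in PBS. Flow cytometry read red aggregate (FL2-H) versus green monomer (FL1-H) fluorescence. Live cells were also imaged by fluorescence microscopy.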

[22] = tested on: Aspergillus brasiliensis; assay: Antifungal activity against Aspergillus brasiliensis ATCC 16404 by broth microdilution method; format: functional
Method in brief: (§5)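 Broth microdilution per NCCLS. Compounds dissolved in DMSO as 10 mg/mL stock, diluted in Mueller Hinton broth (bacteria) or Sabouraud dextrose broth (fungi). Amikacin served as the positive control for bacteria and nystatin for fungi.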

[23] = tested on: Saccharomyces cerevisiae; assay: Antifungal activity against Saccharomyces cerevisiae ATCC 9763 by broth microdilution method; format: functional; method in brief: as §5
[24] = tested on: NCI-H460; assay: Induction of superoxide anion generation in human NCI-H460 cells at 25 uM after 72 hrs by DHE staining-based flow cytometric analysis relative to control; format: functional, cell-based; method in brief: as §3
[25] = tested on: NCI-H460; assay: Induction of mitochondrial membrane potential depolarization in human NCI-H460 cells at 25 uM after 15 mins by JC1-staining-based flow cytometric analysis; format: functional, cell-based; method in brief: as §4
[26] = tested on: Candida albicans; assay: Antifungal activity against Candida albicans ATCC 10231 by broth microdilution method; format: functional; method in brief: as §5
[27] = tested on: HaCaT; assay: Induction of mitochondrial membrane potential depolarization in human HaCaT cells at 25 uM after 15 mins by JC1-staining-based flow cytometric analysis; format: cell-based; conditions: 0.25 h; method in brief: as §4
[28] = tested on: Escherichia coli; assay: Antibacterial activity against Escherichia coli ATCC 25922 by broth microdilution method; format: functional; method in brief: as §5
[29] = tested on: NCI-H460; assay: Resistance index, ratio of IC30/IC50 for multidrug resistant human NCI-H460 cells to IC30/IC50 for human NCI-H460 cells; format: functional; method in brief: as §1
[30] = tested on: Bacillus spizizenii; assay: Antibacterial activity against Bacillus subtilis ATCC 6633 by broth microdilution method; format: functional; method in brief: as §5
[31] = tested on: Proteus hauseri; assay: Antibacterial activity against Proteus hauseri ATCC 13315 by broth microdilution method; format: functional; method in brief: as §5
[32] = tested on: Clostridium sporogenes; assay: Antibacterial activity against Clostridium sporogenes ATCC 19404 by broth microdilution method; format: functional; method in brief: as §5
[33] = tested on: Micrococcus luteus; assay: Antibacterial activity against Micrococcus luteus ATCC 4698 by broth microdilution method; format: functional; conditions: NCTC 2665; method in brief: as §5
[34] = tested on: Pseudomonas aeruginosa; assay: Antibacterial activity against Pseudomonas aeruginosa ATCC 9027 by broth microdilution method; format: functional; method in brief: as §5
[35] = tested on: Kocuria rhizophila; assay: Antibacterial activity against Kocuria rhizophila ATCC 9341 by broth microdilution method; format: functional; conditions: DC2201; method in brief: as §5
[36] = tested on: Micrococcus luteus; assay: Antibacterial activity against Micrococcus luteus ATCC 10240 by broth microdilution method; format: functional; method in brief: as §5
[37] = tested on: Salmonella enteritidis; assay: Antibacterial activity against Salmonella enterica subsp. enterica serovar Enteritidis ATCC 13076 by broth microdilution method; format: functional; method in brief: as §5
[38] = tested on: Staphylococcus aureus; assay: Antibacterial activity against Staphylococcus aureus ATCC 6538 by broth microdilution method; format: functional; method in brief: as §5

SMILES	Activity [2]	IC30 [3]	IC50 [3]	Activity [4]	Activity [5]	Activity [6]	Activity [7]	Activity [8]	selectivity ratio [9]	Activity [10]	Activity [11]	Activity [12]	Activity [13]	IC30 [14]	IC50 [14]	Activity [15]	IC50 [16]	IC30 [16]	Activity [19]	viability at 72 h, 25 µM [20]	also measured
CC1=CCC[C@H]2[C@](C)(CC3=CC(=O)C=C(NCCc4ccccc4)C3=O)[C@@H](C)CC[C@]12C	0.4%	14 µM	21 µM	0.2%	0.1%	41.3%	3.5%	Toxic	≤ 1.5	53%	1.2%	28%	42.3%	6 µM	11 µM	0.2%	23 µM	18 µM	71.7%	58.1%	selectivity ratio [1]: <=1.5; selectivity ratio [17]: ≤ 1.5; Activity [18]: Active
CCCCCCCCNC1=CC(=O)C=C(C(C)(C)C)C1=O	2.6%	5 µM	20 µM	0.6%	0.2%	19.8%	2.1%	Non-toxic	≤ 1.5	61.4%	0.1%	42%	36.4%	8 µM	21 µM	2.9%	30 µM	18 µM	54.9%	77%	Activity [21]: Active; MIC [22]: 2150 µM (≈ 626 µg/mL); MIC [23]: 539 µM (≈ 157 µg/mL); Activity [24]: inactive; selectivity ratio [17]: ≤ 1.5; Activity [25]: Active; MIC [26]: 67 µM (≈ 19.5 µg/mL); Activity [18]: Active; Activity [27]: Non-toxic
CCCCNC1=CC(=O)C(C(C)(C)C)=CC1=O		5 µM	36 µM						≤ 1.5					19 µM	72 µM		> 100 µM	50 µM			MIC [28]: 19 µM (≈ 4.47 µg/mL); Ratio [29]: <=1.5; MIC [30]: 1240 µM (≈ 291 µg/mL); MIC [31]: 1.24 mM (≈ 291 µg/mL); MIC [32]: 1240 µM (≈ 291 µg/mL); MIC [22]: 2460 µM (≈ 580 µg/mL); MIC [33]: 2470 µM (≈ 581 µg/mL); MIC [23]: 154 µM (≈ 36.2 µg/mL); MIC [34]: 620 µM (≈ 146 µg/mL); MIC [35]: 2.47 mM (≈ 581 µg/mL); MIC [36]: 38 µM (≈ 8.94 µg/mL); selectivity ratio [17]: ≤ 1.5; MIC [26]: 77 µM (≈ 18.1 µg/mL); MIC [37]: 620 µM (≈ 146 µg/mL); MIC [38]: 38 µM (≈ 8.94 µg/mL)
CC(C)(C)C1=CC(=O)C=C(NCCc2ccccc2)C1=O	6.9%	7 µM	14 µM	4.1%	2.4%	14.2%	11.8%	Non-toxic	≤ 1.5	45.9%	2%	22%	40.3%	3 µM	6 µM	9.5%	23 µM	19 µM	66.1%	74.8%	selectivity ratio [1]: <=1.5; MIC [28]: 9 µM (≈ 2.55 µg/mL); Activity [21]: Active; MIC [30]: 4420 µM (≈ 1250 µg/mL); MIC [31]: 17.7 mM (≈ 5010 µg/mL); MIC [32]: 4420 µM (≈ 1250 µg/mL); MIC [22]: 1110 µM (≈ 313 µg/mL); MIC [33]: 2210 µM (≈ 626 µg/mL); MIC [23]: 34 µM (≈ 9.63 µg/mL); MIC [34]: 4420 µM (≈ 1250 µg/mL); Activity [24]: inactive; MIC [35]: 17.7 mM (≈ 5010 µg/mL); MIC [36]: 34 µM (≈ 9.63 µg/mL); selectivity ratio [17]: ≤ 1.5; Activity [25]: Active; MIC [26]: 34 µM (≈ 9.63 µg/mL); MIC [37]: 4420 µM (≈ 1250 µg/mL); Activity [18]: Active; Activity [27]: Non-toxic; MIC [38]: 9 µM (≈ 2.55 µg/mL)
CCCCCCCCNC1=CC(=O)C=C(C[C@]2(C)[C@@H](C)CC[C@]3(C)C(C)=CCC[C@@H]23)C1=O	0.6%	21 µM	38 µM	0.3%	0.1%	13.8%	0.1%	Toxic		92.6%	0%	3.9%	7.3%	13 µM	35 µM	0.3%	17 µM	13 µM	95.7%	85.3%	Activity [24]: inactive; Activity [18]: Active
CC(C)(C)C1=CC(=O)C=CC1=O	3.8%	> 100 µM	> 100 µM	1.9%	0.5%	7.5%	1.2%			95.2%	0.5%	3.8%	3.1%	31 µM	72 µM	0.5%	95 µM	41 µM	95.2%	86.8%	Activity [21]: inactive; Activity [25]: inactive; Activity [27]: Non-toxic
